What was measured:
Mus musculus [1] = assay: Anticonvulsant activity against mouse model of LiCa/pilocarpine-induced status epilepticus assessed as GABA level in brain at 20 mg/kg, po for 10 days by ELISA relative to control; assay type: functional; details: time 10 day
Summary of the method: (§1)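 Male mice (20-30 g), five per group, dosed orally once daily for 10 days. Status epilepticus was then induced with LiCa (3 mEq/kg i.p.), atropine sulfate (1 mg/kg i.p.) 30 min before pilocarpine, and pilocarpine HCl (300 mg/kg i.p.) 2 h after LiCa. Normal controls received oral distilled water. Comparators were untreated SE, phenytoin and lamotrigine. One-way ANOVA with Tukey post-hoc; mean ± SD.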

Mus musculus [2] = assay: Anticonvulsant activity against mouse model of LiCa/pilocarpine-induced status epilepticus assessed as mean power frequency at 20 mg/kg, po for 10 days by EEG method relative to control; assay type: functional; details: time 10 day; summary of the method: as §1
Mus musculus [3] = assay: Anticonvulsant activity against mouse model of LiCa/pilocarpine-induced status epilepticus assessed as alpha at 20 mg/kg, po for 10 days by EEG method relative to control; assay type: functional; details: time 10 day; summary of the method: as §1
Mus musculus [4] = assay: Anticonvulsant activity against mouse model of LiCa/pilocarpine-induced status epilepticus assessed as GSH level in brain at 20 mg/kg, po for 10 days by calorimetric method relative to control; assay type: functional; details: time 10 day; summary of the method: as §1
Mus musculus [5] = assay: Anticonvulsant activity against mouse model of LiCa/pilocarpine-induced status epilepticus assessed as amplitude at 20 mg/kg, po for 10 days by EEG method relative to control; assay type: functional; details: time 10 day; summary of the method: as §1
Mus musculus [6] = assay: Anticonvulsant activity against mouse model of LiCa/pilocarpine-induced status epilepticus assessed as MDA level in brain at 20 mg/kg, po for 10 days by calorimetric method relative to control; assay type: functional; details: time 10 day; summary of the method: as §1
Mus musculus [7] = assay: Anticonvulsant activity against mouse model of LiCa/pilocarpine-induced status epilepticus assessed as theta at 20 mg/kg, po for 10 days by EEG method relative to control; assay type: functional; details: time 10 day; summary of the method: as §1
Mus musculus [8] = assay: Anticonvulsant activity against mouse model of LiCa/pilocarpine-induced status epilepticus assessed as total power at 20 mg/kg, po for 10 days by EEG method relative to control; assay type: functional; details: time 10 day; summary of the method: as §1
Mus musculus [9] = assay: Anticonvulsant activity against mouse model of LiCa/pilocarpine-induced status epilepticus assessed as power pV2 at 20 mg/kg, po for 10 days by EEG method relative to control; assay type: functional; details: time 10 day; summary of the method: as §1
WI-38 = assay: Cytotoxicity against human WI-38 cells assessed as reduction in cell viability after 48 hrs by MTT assay; assay type: cell-based; details: WI-38, 48 h
Summary of the method: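 Cells from ATCC grown in DMEM with 10% FBS, insulin and 1% penicillin-streptomycin. Plated at 1.2-1.8 × 10,000 cells/well for 24 h, then exposed to compounds in DMSO vehicle for 48 h. MTT 0.5 mg/ml added for 2 h; absorbance read at 570 nm. Experiments run in triplicate.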

Mus musculus [10] = assay: Anticonvulsant activity against mouse model of LiCa/pilocarpine-induced status epilepticus assessed as delta at 20 mg/kg, po for 10 days by EEG method relative to control; assay type: functional; details: time 10 day; summary of the method: as §1
Mus musculus [11] = assay: Anticonvulsant activity against mouse model of LiCa/pilocarpine-induced status epilepticus assessed as amplitude density at 20 mg/kg, po for 10 days by EEG method relative to control; assay type: functional; details: time 10 day; summary of the method: as §1
Mus musculus [12] = assay: Anticonvulsant activity against mouse model of LiCa/pilocarpine-induced status epilepticus assessed as Glutamate level in brain at 20 mg/kg, po for 10 days by ELISA relative to control; assay type: functional; details: time 10 day; summary of the method: as §1
Mus musculus [13] = assay: Anticonvulsant activity against mouse model of LiCa/pilocarpine-induced status epilepticus assessed as total power density at 20 mg/kg, po for 10 days by EEG method relative to control; assay type: functional; details: time 10 day; summary of the method: as §1
Mus musculus [14] = assay: Anticonvulsant activity against mouse model of LiCa/pilocarpine-induced status epilepticus assessed as spectral edge frequency at 20 mg/kg, po for 10 days by EEG method relative to control; assay type: functional; details: time 10 day; summary of the method: as §1

Row | SMILES | Activity (Mus musculus [1]) [%] | Activity (Mus musculus [2]) [%] | Activity (Mus musculus [3]) [%] | Activity (Mus musculus [4]) [%] | Activity (Mus musculus [5]) [%] | Activity (Mus musculus [6]) [%] | Activity (Mus musculus [7]) [%] | Activity (Mus musculus [8]) [%] | Activity (Mus musculus [9]) [%] | IC50 (WI-38) [nM] | Activity (Mus musculus [10]) [%] | Activity (Mus musculus [11]) [%] | Activity (Mus musculus [12]) [%] | Activity (Mus musculus [13]) [%] | Activity (Mus musculus [14]) [%]
1 | COc1ccc(/C=C2/N=C(c3ccc(C)cc3)N(C(=O)Cc3nc4c(c(C)nn4-c4ccccc4)c(=O)[nH]3)NC2=O)cc1 | 71.88 | -33 | 0.71 | 50.67 | 80.44 | -69.49 | 27.12 | 33.82 | 218.96 | 18.6 | 362.78 | 82.98 | -50.42 | 264.63 | -26.44
2 | Cc1nn(-c2ccccc2)c2nc(C(=O)N3NC(=O)/C(=C/c4ccccc4)N=C3c3ccccc3)[nH]c(=O)c12 | 61.71 | -30.24 | 12.39 | 154.11 | 67.11 | -72.13 | 28.9 | 13.12 | 138.76 | 49.5 | 314.32 | 78.42 | -58.33 | 229.32 | -16.31
3 | COc1ccc(/C=C2/N=C(c3ccccc3)N(C(=O)Cc3nc4c(c(C)nn4-c4ccccc4)c(=O)[nH]3)NC2=O)cc1 | 104.31 | -39.36 | 2.55 | 136.46 | 66.22 | -66.91 | 24.43 | 16.62 | 167.62 | 17.2 | 266.63 | 47.72 | -75.98 | 215.63 | -21.87
4 | COc1ccc(/C=C2\N=C(c3ccc(Cl)cc3)N(C(=O)c3nc4c(c(C)nn4-c4ccccc4)c(=O)[nH]3)NC2=O)cc1 | 87.03 | -40.42 | -4.74 | 150.97 | 71.11 | -67.54 | 20.25 | 14.87 | 190.77 | 25 | 330.62 | 46.81 | -66.54 | 245.46 | -22.51
5 | Cc1ccc(C2=N/C(=C/c3ccccc3)C(=O)NN2C(=O)Cc2nc3c(c(C)nn3-c3ccccc3)c(=O)[nH]2)cc1 | 91.22 | -46.23 | -5.99 | 188.85 | 90.67 | -69.74 | 11.83 | 23.32 | 243.46 | 85.6 | 366.41 | 110.33 | -82.89 | 302.31 | -29
6 | Cc1nn(-c2ccccc2)c2nc(C(=O)N3NC(=O)/C(=C/c4ccccc4)N=C3c3ccc(Cl)cc3)[nH]c(=O)c12 | 89.37 | -22.83 | 27.21 | 80.37 | 54.67 | -55.28 | 16.08 | 10.2 | 133.56 | 55 | 254.07 | 76.29 | -39.91 | 200.5 | -13.59
7 | Cc1nn(-c2ccccc2)c2nc(CC(=O)N3NC(=O)/C(=C\c4ccc(Cl)cc4)N=C3c3ccc(Cl)cc3)[nH]c(=O)c12 | 82.22 | -25.05 | 35.86 | 146.06 | 45.78 | -60.61 | 54.18 | 0.58 | 126.51 | 12.9 | 239.87 | 69.3 | -58.56 | 181.99 | -13.39
8 | COc1ccc(/C=C2\N=C(c3ccccc3)N(C(=O)c3nc4c(c(C)nn4-c4ccccc4)c(=O)[nH]3)NC2=O)cc1 | 68.66 | -48.49 | -5.51 | 141.33 | 99.56 | -54.04 | 29.32 | 30.61 | 230.03 | 97.7 | 368.94 | 88.15 | -76.21 | 265.27 | -25.28
9 | Cc1nn(-c2ccccc2)c2nc(CC(=O)N3NC(=O)/C(=C\c4ccccc4)N=C3c3ccc(Cl)cc3)[nH]c(=O)c12 | 40.05 | -28.52 | 34.85 | 191.86 | 55.11 | -46.88 | 34.99 | 0.29 | 117.95 | 80.2 | 264.98 | 68.09 | -45.51 | 175.43 | -17.33
10 | Cc1ccc(C2=N/C(=C\c3ccccc3)C(=O)NN2C(=O)c2nc3c(c(C)nn3-c3ccccc3)c(=O)[nH]2)cc1 | 59.73 | -37.93 | 9.13 | 173.91 | 62.22 | -66.18 | 32.01 | 15.45 | 143.79 | 24.5 | 241.85 | 36.17 | -72.91 | 210.16 | -22.26
11 | Cc1nn(-c2ccccc2)c2nc(CC(=O)N3NC(=O)/C(=C\c4ccc(Cl)cc4)N=C3c3ccccc3)[nH]c(=O)c12 | 80.61 | -44.11 | 0.12 | 170 | 82.67 | -74.39 | 20.33 | 23.03 | 204.36 | 111 | 327.42 | 63.22 | -76.98 | 248.78 | -28.09
12 | COc1ccc(/C=C2\N=C(c3ccc(C)cc3)N(C(=O)c3nc4c(c(C)nn4-c4ccccc4)c(=O)[nH]3)NC2=O)cc1 | 79.64 | -32.59 | 4.98 | 98.02 | 79.11 | -46.76 | 32.29 | 18.66 | 198.49 | 36.8 | 295.04 | 56.84 | -67.77 | 222.48 | -18.75
13 | O=C1NC(=O)C(c2ccccc2)(c2ccccc2)N1 [PHENYTOIN] | 92.87 | -58.54 | -14.82 | 156.39 | 158.67 | -56.88 | 19.76 | 51.6 | 332.89 |  | 485.9 | 175.08 | -81.35 | 381.63 | -38.74
14 | CS(=O)(=O)CCNCc1ccc(-c2ccc3ncnc(Nc4ccc(OCc5cccc(F)c5)c(Cl)c4)c3c2)o1 [LAPATINIB] | 83.04 | -50.58 | -8.6 | 172.32 | 122.67 | -57.67 | 12.11 | 33.24 | 272.65 | 45.2 | 425.44 | 142.55 | -81.12 | 346.9 | -34.07
